From ChEMBL document CHEMBL1123566, “Synthesis and cardiac electrophysiological activity of 2- and 3-[(substituted phenyl)alkyl]quinuclidines. Structure-activity relationships” (1987)
“And” between values parts separate entries of the source, which are not always exact repeats. Equal entries are not always repeated.

Tests used:
Canis familiaris [1] = test: Left ventricular refractory period was determined by intravenous administration of two dosages of 3 mg/kg of compound in anesthetized dogs. Value was reported for experiment 1; assay type: functional, Canis lupus familiaris, Cardiac ventricle
Canis familiaris [2] = test: Heart rate was determined by intraduodenal administration of two dosages of 3 mg/kg of (low dose) compound in anesthetized dogs. Value was reported for experiment 1; assay type: functional, Canis lupus familiaris
Method in brief: (§1)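 Anesthetized dogs; compound given intraduodenally, generally as two doses, the second a cumulative (high) dose. LV functional refractory period and conduction time measured 15, 30 and 45 min after dosing; heart rate and blood pressure measured during nonpacing intervals. Values are % change from control, given per individual animal. Active if FRP or CT prolonged by ≥12%.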

Canis familiaris [3] = test: Heart rate was determined by intraduodenal administration of two dosages of 20 mg/kg of (high dose) compound in anesthetized dogs. Value was reported for experiment 2; assay type: functional, Canis lupus familiaris; method in brief: as §1
Canis familiaris [4] = organism: Canis familiaris; test: (§2) In vitro electrophysiological evaluation in canine cardiac Purkinje fibres reported as % change for action potential duration at 0.1-100 uM concentration range; assay type: functional, Canis lupus familiaris, Purkinje fiber
Method in brief: (§3)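 Canine cardiac Purkinje fibres, intracellular microelectrode recording, paced at a basic cycle length of 1 s. APD95 and Vmax read simultaneously. Compound: 10 mM stock in deionized water, diluted into Tyrode's solution, tested over the stated concentration range. Each fibre used once as its own control. Result is % change from control, given at 10 µM or as the maximum with its concentration. M = <10% decrease or an increase in Vmax.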

Canis familiaris [5] = organism: Canis familiaris; test: In vitro electrophysiological evaluation in canine cardiac Purkinje fibres reported as percent change Vmax concentration range of 0.1-10 uM; Minimal (<IO%increase or a decrease in CT); assay type: functional; details: Canis lupus familiaris; Purkinje fiber; method in brief: as §3
Canis familiaris [6] = test: Heart rate was determined by intraduodenal administration of two dosages of 10 mg/kg of (high dose) compound in anesthetized dogs. Value was reported for experiment 1; assay type: functional, Canis lupus familiaris; method in brief: as §1
Canis familiaris [7] = test: Left ventricular refractory period was determined by intraduodenal administration of two dosages of 10 mg/kg of (high dose) compound in anesthetized dogs. Value was reported for experiment 1; assay type: functional, Canis lupus familiaris, Cardiac ventricle
Method in brief: (§4)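 Anesthetized dogs received two intraduodenal doses, the second cumulative (low dose/high dose). Left ventricular FRP and CT were measured 15, 30 and 45 min after dosing. Heart rate and mean blood pressure were taken during nonpacing intervals. Values are percent change from control. The vehicle was 5% dextrose in water/tragacanth. Activity was defined as ≥12% prolongation of FRP or CT.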

Canis familiaris [8] = test: Mean arterial blood pressure was determined by intraduodenal administration of two dosages of 10 mg/kg of (high dose) compound in anesthetized dogs. Value was reported for experiment 1; assay type: functional, Canis lupus familiaris; method in brief: as §4
Canis familiaris [9] = test: Conduction time was determined by intraduodenal administration of two dosages of 10 mg/kg (low dose) of compound in anesthetized dogs. Value was reported for experiment 2; assay type: functional, Canis lupus familiaris; method in brief: as §1
Canis familiaris [10] = organism: Canis familiaris; test: In vitro electrophysiological evaluation in canine cardiac Purkinje fibres reported as maximum percent change Vmax concentration range of 0.1-100 uM; Minimal (<IO%increase or a decrease in CT); assay type: functional; details: Canis lupus familiaris; Purkinje fiber; method in brief: as §3
Canis familiaris [11] = organism: Canis familiaris; test: In vitro electrophysiological evaluation in canine cardiac Purkinje fibres reported as % change for action potential duration at 0.1-10 uM concentration range; assay type: functional, Canis lupus familiaris, Purkinje fiber; method in brief: as §3
Canis familiaris [12] = organism: Canis familiaris; test: In vitro electrophysiological evaluation in canine cardiac Purkinje fibres reported as percent change Vmax concentration range of 0.1-100 uM; assay type: functional; details: Canis lupus familiaris; Purkinje fiber; method in brief: as §3
Canis familiaris [13] = test: Left ventricular refractory period was determined by intraduodenal administration of two dosages of 3 mg/kg of (low dose) compound in anesthetized dogs. Value was reported for experiment 1; assay type: functional, Canis lupus familiaris, Cardiac ventricle; method in brief: as §4
Canis familiaris [14] = organism: Canis familiaris; test: as §2; assay type: functional, Canis lupus familiaris, Purkinje fiber; method in brief: as §3; remark: listed apart in the source
Canis familiaris [15] = test: Mean arterial blood pressure was determined by intraduodenal administration of two dosages of 20 mg/kg of (high dose) compound in anesthetized dogs. Value was reported for experiment 2; assay type: functional, Canis lupus familiaris
Canis familiaris [16] = organism: Canis familiaris; test: In vitro electrophysiological evaluation in canine cardiac Purkinje fibres reported as percent change Vmax concentration range of 0.1-100 uM; Minimal (<IO%increase or a decrease in CT); assay type: functional; details: Canis lupus familiaris; Purkinje fiber; method in brief: as §3
Canis familiaris [17] = test: Mean arterial blood pressure was determined by intraduodenal administration of two dosages of 10 mg/kg of (low dose) compound in anesthetized dogs. Value was reported for experiment 2; assay type: functional, Canis lupus familiaris
Canis familiaris [18] = organism: Canis familiaris; test: In vitro electrophysiological evaluation in canine cardiac Purkinje fibres reported as maximum percent change Vmax concentration range of 0.1-100 uM; assay type: functional; details: Canis lupus familiaris; Purkinje fiber; method in brief: as §3
Canis familiaris [19] = test: Conduction time was determined by intraduodenal administration of two dosages of 20 mg/kg (high dose) of compound in anesthetized dogs. Value was reported for experiment 2; assay type: functional, Canis lupus familiaris; method in brief: as §1
Canis familiaris [20] = test: Left ventricular refractory period was determined by intravenous administration of two dosages of 3 mg/kg of compound in anesthetized dogs. Value was reported for experiment 2; assay type: functional, Canis lupus familiaris, Cardiac ventricle
Canis familiaris [21] = organism: Canis familiaris; test: In vitro electrophysiological activity in canine cardiac Purkinje fibres given as maximum % change for action potential duration at 0.1-100 uM concentration; assay type: functional, Canis lupus familiaris, Purkinje fiber
Method in brief: (§5)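 Canine cardiac Purkinje fibres, intracellular recording at 1 s basic cycle length, over cumulative concentration ranges. Compound 10 mM stock in deionized water diluted into Tyrode's. Each fibre used once as its own control. Value is the maximum % change from control in APD at 95% repolarization, with the concentration where it occurred; both values given if a biphasic response (>20% reversal) occurred.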

Canis familiaris [22] = test: Conduction time was determined by intraduodenal administration of two dosages of 3 mg/kg (low dose) of compound in anesthetized dogs. Value was reported for experiment 1; assay type: functional, Canis lupus familiaris; method in brief: as §1
Canis familiaris [23] = test: Left ventricular refractory period was determined by intraduodenal administration of two dosages of 20 mg/kg of (high dose) compound in anesthetized dogs. Value was reported for experiment 2; assay type: functional, Canis lupus familiaris, Cardiac ventricle
Canis familiaris [24] = test: Heart rate was determined by intraduodenal administration of two dosages of 10 mg/kg of (low dose) compound in anesthetized dogs. Value was reported for experiment 2; assay type: functional, Canis lupus familiaris; method in brief: as §1
Canis familiaris [25] = test: Mean arterial blood pressure was determined by intraduodenal administration of two dosages of 3 mg/kg of (low dose) compound in anesthetized dogs. Value was reported for experiment 1; assay type: functional, Canis lupus familiaris; method in brief: as §4
Canis familiaris [26] = test: Left ventricular refractory period was determined by intraduodenal administration of two dosages of 10 mg/kg of (low dose) compound in anesthetized dogs. Value was reported for experiment 2; assay type: functional, Canis lupus familiaris, Cardiac ventricle; method in brief: as §4
Canis familiaris [27] = test: Conduction time was determined by intraduodenal administration of two dosages of 10 mg/kg(high dose) of compound in anesthetized dogs. Value was reported for experiment 1; assay type: functional, Canis lupus familiaris; method in brief: as §1
Canis familiaris [28] = organism: Canis familiaris; test: In vitro electrophysiological activity in canine cardiac Purkinje fibres given as maximum % change for action potential duration at 0.1-10 uM concentration; assay type: functional, Canis lupus familiaris, Purkinje fiber; method in brief: as §5
Canis familiaris [29] = test: Effective dose administered intravenously to elicit Antiarrhythmic efficacy in anesthetized dogs was reported. Value in parenthesis indicates no. of animals effective at that dose.; assay type: functional, Canis lupus familiaris, Heart
Method in brief: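 Dogs are anesthetized and the chest reopened. Stimulating and recording electrodes go on the myocardium. Reproducible PES-induced sustained VT or VF is confirmed first; SVT is ended by burst pacing and VF by DC countershock. Compound is given iv in 0.9% saline and inducibility retested. A dose counts as effective when SVT/VF cannot be reinduced in two of three animals.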

SMILES: Cl.Clc1ccc(C/C=C2\CN3CCC2CC3)cc1
- LV FRP (Canis familiaris [1]): 17%
- HR (Canis familiaris [2]): -2%
- HR (Canis familiaris [3]): 1%
- APD95 (Canis familiaris [4]): 16%
- Vmax (Canis familiaris [5]): < 10%
- HR (Canis familiaris [6]): 4%
- LV FRP (Canis familiaris [7]): 3%
- Mean blood pressure (Canis familiaris [8]): 25%
- CT (Canis familiaris [9]): 0%
- Vmax (Canis familiaris [10]): < 10%
- APD95 (Canis familiaris [11]): 29%
- Vmax (Canis familiaris [12]): -12%
- LV FRP (Canis familiaris [13]): 5%
- APD95 (Canis familiaris [14]): 50%
- Mean blood pressure (Canis familiaris [15]): 12%
- Vmax (Canis familiaris [16]): < 10%
- Mean blood pressure (Canis familiaris [17]): 12%
- Vmax (Canis familiaris [18]): -59%
- CT (Canis familiaris [19]): -4%
- LV FRP (Canis familiaris [20]): 15%
- APD95 (Canis familiaris [21]): 35% and 50%
- CT (Canis familiaris [22]): 0%
- LV FRP (Canis familiaris [23]): 2%
- HR (Canis familiaris [24]): -1%
- Mean blood pressure (Canis familiaris [25]): 19%
- LV FRP (Canis familiaris [26]): 3%
- CT (Canis familiaris [27]): 3%
- APD95 (Canis familiaris [28]): 29%
- Effective dose (Canis familiaris [29]): 0.1 mg/kg and 0.3 mg/kg
